In ChEMBL document CHEMBL4680114, “Optimization of Potent and Selective Ataxia Telangiectasia-Mutated Inhibitors Suitable for a Proof-of-Concept Study in Huntington's Disease Models” (J Med Chem, 2019):
≈ marks a conversion by molar mass, not a printed value.

Legend:
[1] = Distribution coefficient, logD of compound at pH 7.4; assay type: physicochemical; settings: octanol/water
[2] = Kinetic solubility in pH 7.4 PBS buffer by LC-UV assay; assay type: physicochemical; settings: read-out: Kinetic_solubility
Procedure, shortened: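 Compound from a 10 mM DMSO stock diluted to a nominal 200 µM in 0.1 M potassium phosphate/0.8% NaCl pH 7.4 (2% DMSO final), n=2. Shaken 2 h at room temperature, then filtered. Filtrate quantified by LC-UV against 200 µM and 10 µM DMSO standards, with MS peak confirmation.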

[3] = AUC/dose in C57BL/6J mouse plasma at 3 mg/kg, iv administered as single dose by LC-MS/MS analysis; assay type: ADME, organism-based; settings: in vivo
Procedure, shortened: (§1)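 Male C57BL/6 mice, single intravenous dose as solution in 10:50:40 DMSO:PEG400:H2O (5 mL/kg). Plasma by cardiac puncture and brain collected at set times, n=3 per time point. LC-MS/MS quantitation with diclofenac IS. Composite non-compartmental parameters from mean concentrations; C0 back-extrapolated from first two points; kel from at least last three concentrations; AUC dose-normalized.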

[4] = AUC/dose in C57BL/6J mouse brain at 3 mg/kg, iv administered as single dose by LC-MS/MS analysis; assay type: ADME, organism-based; settings: in vivo; procedure, shortened: as §1
[5] = Volume of distribution at steady state in C57BL/6J mouse at 3 mg/kg, iv administered as single dose by LC-MS/MS analysis; assay type: ADME, organism-based; settings: in vivo, read-out: Vdss
Procedure, shortened: (§2)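 Male mice given a single iv dose of 3 mg/kg in 10:50:40 DMSO:PEG400:H2O (5 mL/kg). Plasma (cardiac puncture) and brain collected, n=3 per time point, and measured by LC-MS/MS. Non-compartmental parameters from mean concentrations, with C0 back-extrapolated; AUC by linear trapezoidal method, dose-normalised.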

[6] = Ratio of AUC/dose in brain to plasma of C57BL/6J mouse at 3 mg/kg, iv administered as single dose by LC-MS/MS analysis; assay type: ADME, organism-based; settings: brain and plasma, read-out: BPR; procedure, shortened: as §2
[7] = Unbound brain-to-plasma concentration ratio in C57BL/6J mouse at 3 mg/kg, iv administered as single dose by LC-MS/MS analysis; assay type: ADME, organism-based; settings: brain and plasma, read-out: K(p,uu,brain)

SMILES | solubility kinetic [2] | also measured
CCN1CC(Oc2ccc3c(c2)Cc2cccc(-c4cc(=O)cc(N5CCOCC5)o4)c2S3)C1 | 89 µg/mL (≈ 187 µM) | –
C[C@@H](CN1CCOCC1)Oc1ccc2c(c1)Cc1cccc(-c3cc(=O)cc(N4CCOCC4)o3)c1S2 | 56 µg/mL (≈ 108 µM) | –
CC(=O)N(C)c1ccc2c(c1)Cc1cccc(-c3cc(=O)cc(N4CCOCC4)o3)c1S2 | 77 µg/mL (≈ 172 µM) | –
O=c1cc(-c2cccc3c2Sc2ccc(OC4CCOCC4)cc2C3)oc(N2CCOCC2)c1 | 10 µg/mL (≈ 20.9 µM) | –
COC[C@@H](C)Oc1ccc2c(c1)Cc1cccc(-c3cc(=O)cc(N4CCOCC4)o3)c1S2 | 22 µg/mL (≈ 47.3 µM) | AUC/dose [3]: 1600 nM·kg·h/mg; AUC/dose [4]: 680 nM·kg·h/mg; Vd [5]: 1.9 L/kg; Kp [6]: 0.4; Kp uu [7]: 0.14
C[C@@H]1CN(C[C@H](C)Oc2ccc3c(c2)Cc2cccc(-c4cc(=O)cc(N5CCOCC5)o4)c2S3)C[C@H](C)O1 | 27 µg/mL (≈ 49.2 µM) | –
C[C@@H](CN1CCOC2(CC2)C1)Oc1ccc2c(c1)Cc1cccc(-c3cc(=O)cc(N4CCOCC4)o3)c1S2 | 26 µg/mL (≈ 47.6 µM) | –
O=c1cc(-c2cccc3c2Sc2ccc(OC4COC4)cc2C3)oc(N2CCOCC2)c1 | 25 µg/mL (≈ 55.6 µM) | AUC/dose [3]: 1900 nM·kg·h/mg; AUC/dose [4]: 450 nM·kg·h/mg; Vd [5]: 1.6 L/kg; Kp [6]: 0.2; Kp uu [7]: 0.07
CO[C@@H](C)COc1ccc2c(c1)Cc1cccc(-c3cc(=O)cc(N4CCOCC4)o3)c1S2 | 14 µg/mL (≈ 30.1 µM) | –
C[C@@H]1CN([C@H](C)COc2ccc3c(c2)Cc2cccc(-c4cc(=O)cc(N5CCOCC5)o4)c2S3)C[C@H](C)O1 | 24 µg/mL (≈ 43.7 µM) | –
CC1(CNc2ccc3c(c2)Cc2cccc(-c4cc(=O)cc(N5CCOCC5)o4)c2S3)COC1 | 14 µg/mL (≈ 29.4 µM) | –
O=c1cc(-c2cccc3c2Sc2ccc(OCCN4CCC(F)(F)CC4)cc2C3)oc(N2CCOCC2)c1 | 3 µg/mL (≈ 5.55 µM) | –
COc1ccc2c(c1)C1(CCOCC1)c1cccc(-c3cc(=O)cc(N4CCOCC4)o3)c1S2 | 33 µg/mL (≈ 69.1 µM) | AUC/dose [3]: 1500 nM·kg·h/mg; AUC/dose [4]: 700 nM·kg·h/mg; Vd [5]: 3 L/kg; Kp [6]: 0.5; Kp uu [7]: 0.12
C[C@@H](COc1ccc2c(c1)Cc1cccc(-c3cc(=O)cc(N4CCOCC4)o3)c1S2)N1CCOCC1 | 9 µg/mL (≈ 17.3 µM) | –
O=c1cc(-c2cccc3c2Sc2ccc(OCCN4CC(F)C4)cc2C3)oc(N2CCOCC2)c1 | 46 µg/mL (≈ 93 µM) | –
C[C@@H](CN1CCCC12COC2)Oc1ccc2c(c1)Cc1cccc(-c3cc(=O)cc(N4CCOCC4)o3)c1S2 | 21 µg/mL (≈ 38.4 µM) | –
C[C@@H]1CN(CCOc2ccc3c(c2)Cc2cccc(-c4cc(=O)cc(N5CCOCC5)o4)c2S3)C[C@H](C)O1 | 42.5 µg/mL (≈ 79.5 µM) | –
CN1CC[C@@H](Oc2ccc3c(c2)Cc2cccc(-c4cc(=O)cc(N5CCOCC5)o4)c2S3)C1 | 84 µg/mL (≈ 176 µM) | –
CC(=O)Nc1ccc2c(c1)Cc1cccc(-c3cc(=O)cc(N4CCOCC4)o3)c1S2 | 34 µg/mL (≈ 78.2 µM) | –
C[C@H](CN1C[C@@H](C)O[C@@H](C)C1)Oc1ccc2c(c1)Cc1cccc(-c3cc(=O)cc(N4CCOCC4)o3)c1S2 | 30 µg/mL (≈ 54.7 µM) | AUC/dose [3]: 1100 nM·kg·h/mg; AUC/dose [4]: 110 nM·kg·h/mg; Vd [5]: 2.3 L/kg; Kp [6]: 0.1; Kp uu [7]: 0.03
O=C(Nc1ccc2c(c1)Cc1cccc(-c3cc(=O)cc(N4CCOCC4)o3)c1S2)C1CC1 | 5 µg/mL (≈ 10.9 µM) | –
COc1ccc2c(c1)C(C)(C)c1cccc(-c3cc(=O)cc(N4CCOCC4)o3)c1S2 | 5 µg/mL (≈ 11.5 µM) | –

Further lines, with some results ahead:

solubility kinetic [2] | SMILES | also measured
46 µg/mL (≈ 84 µM) | C[C@@H]1CN(CC(=O)Nc2ccc3c(c2)Cc2cccc(-c4cc(=O)cc(N5CCOCC5)o4)c2S3)C[C@H](C)O1 | logD [1]: 4.5
49 µg/mL (≈ 94.1 µM) | C[C@H](CN1CCOCC1)Oc1ccc2c(c1)Cc1cccc(-c3cc(=O)cc(N4CCOCC4)o3)c1S2 | –
3 µg/mL (≈ 5.7 µM) | O=c1cc(-c2cccc3c2Sc2ccc(OCCN4CCC(F)(F)C4)cc2C3)oc(N2CCOCC2)c1 | –
29 µg/mL (≈ 51.5 µM) | C[C@@H](CN1CCOCC12COC2)Oc1ccc2c(c1)Cc1cccc(-c3cc(=O)cc(N4CCOCC4)o3)c1S2 | –
47 µg/mL (≈ 86 µM) | O=c1cc(-c2cccc3c2Sc2ccc(OCCN4CCCC45CCOC5)cc2C3)oc(N2CCOCC2)c1 (stereo not given) | –
30 µg/mL (≈ 66.4 µM) | C[C@H](O)COc1ccc2c(c1)Cc1cccc(-c3cc(=O)cc(N4CCOCC4)o3)c1S2 | –
92 µg/mL (≈ 177 µM) | CN1CCN(CCOc2ccc3c(c2)Cc2cccc(-c4cc(=O)cc(N5CCOCC5)o4)c2S3)CC1 | –
< 2 µg/mL | O=c1cc(-c2cccc3c2Sc2ccc(OCC4CCOCC4)cc2C3)oc(N2CCOCC2)c1 | –
67 µg/mL (≈ 148 µM) | COC[C@H]1c2cc(OC)ccc2Sc2c(-c3cc(=O)cc(N4CCOCC4)o3)cccc21 | AUC/dose [3]: 960 nM·kg·h/mg; AUC/dose [4]: 430 nM·kg·h/mg; Vd [5]: 3 L/kg; Kp [6]: 0.4; Kp uu [7]: 0.18
7 µg/mL (≈ 13.3 µM) | O=c1cc(-c2cccc3c2Sc2ccc(O[C@@H]4CCN(CC(F)F)C4)cc2C3)oc(N2CCOCC2)c1 | AUC/dose [3]: 1600 nM·kg·h/mg; AUC/dose [4]: 380 nM·kg·h/mg; Vd [5]: 2.6 L/kg; Kp [6]: 0.2; Kp uu [7]: 0.05
12 µg/mL (≈ 23.4 µM) | O=c1cc(-c2cccc3c2Sc2ccc(OC4CN(CC(F)F)C4)cc2C3)oc(N2CCOCC2)c1 | –
101 µg/mL (≈ 179 µM) | CC(C)(O)C1CCN(CCOc2ccc3c(c2)Cc2cccc(-c4cc(=O)cc(N5CCOCC5)o4)c2S3)CC1 | AUC/dose [3]: 950 nM·kg·h/mg; AUC/dose [4]: 120 nM·kg·h/mg; Vd [5]: 4.2 L/kg; Kp [6]: 0.1; Kp uu [7]: 0.05
81 µg/mL (≈ 161 µM) | O=C(CN1CCCC1)Nc1ccc2c(c1)Cc1cccc(-c3cc(=O)cc(N4CCOCC4)o3)c1S2 | –
64 µg/mL (≈ 142 µM) | COC[C@@H]1c2cc(OC)ccc2Sc2c(-c3cc(=O)cc(N4CCOCC4)o3)cccc21 | –
89 µg/mL (≈ 167 µM) | C[C@@H](CN1C[C@H]2C[C@@H]1CO2)Oc1ccc2c(c1)Cc1cccc(-c3cc(=O)cc(N4CCOCC4)o3)c1S2 | –
13 µg/mL (≈ 25 µM) | C[C@H](COc1ccc2c(c1)Cc1cccc(-c3cc(=O)cc(N4CCOCC4)o3)c1S2)N1CCOCC1 | –
82 µg/mL (≈ 158 µM) | O=c1cc(-c2cccc3c2Sc2ccc(OCCN4C[C@H]5C[C@@H]4CO5)cc2C3)oc(N2CCOCC2)c1 (relative stereo) | –
